Screening results from PubChem.
GSK3A inh = blockers of GSK3A enzyme activity – biochemical, luminescence, cell-free homogeneous, HTS, primary screen | Glycogen synthase kinase-3 alpha (Homo sapiens), P49840 | GSK-3 alpha kinase, ADP-Glo luminescence, 60 min | inhibition, % at 10 µM | 320,000 tested, 0.1% active | AID 2650, 2010;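 active means more than half of replicates show inhibition above 20%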;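 further: GST-tagged GSK-3 alpha with peptide substrate and 25 µM ATP; 0% = DMSO neutral wells and 100% = GW8510 positive control wells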
Target sequence (P49840 whole entry, looked up): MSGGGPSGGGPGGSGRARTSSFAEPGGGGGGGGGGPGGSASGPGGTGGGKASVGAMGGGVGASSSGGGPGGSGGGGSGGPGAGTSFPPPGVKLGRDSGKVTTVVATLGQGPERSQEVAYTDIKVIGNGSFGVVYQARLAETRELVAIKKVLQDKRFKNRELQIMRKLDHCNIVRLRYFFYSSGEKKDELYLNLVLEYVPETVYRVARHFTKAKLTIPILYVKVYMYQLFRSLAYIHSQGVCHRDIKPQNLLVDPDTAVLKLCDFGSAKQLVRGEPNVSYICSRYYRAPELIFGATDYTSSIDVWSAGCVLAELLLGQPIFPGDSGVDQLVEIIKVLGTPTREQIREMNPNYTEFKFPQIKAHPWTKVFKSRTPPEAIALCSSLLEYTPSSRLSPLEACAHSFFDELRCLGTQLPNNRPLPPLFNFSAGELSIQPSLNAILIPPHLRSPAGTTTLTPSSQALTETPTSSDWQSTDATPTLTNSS
GSK3B inh = human GSK3beta kinase inhibitors, primary screen, biochemical, cell-free homogeneous, HTS | activity score (negative = inhibition), % at 10 µM | Glycogen synthase kinase-3 beta (Homo sapiens), P49841 | 300,000 tested, 0.038% active | GST-GSK3beta kinase, ADP-Glo luminescence, 60 min; active compounds read low | AID 2097, 2009;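 active means more than half of replicate wells score below -50%, meaning over 50% inhibition versus plate controls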;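 further: 0% = median DMSO wells and -100% = median GW8510 positive control wells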
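Test system – GST-tagged human GSK3beta kinase, cell-free · Incubation – 60 min enzyme reaction, room temperature · Signal – ADP-Glo luminescence · Also added – peptide substrate and ATP at 25 µM · Controls – DMSO neutral wells and GW8510 at 20 µM as positive · Buffer or medium – Tris/MgCl2 kinase buffer · Measure – Luminescence-derived activity versus plate DMSO and GW8510 wells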
DSG3 Ab inh = inhibitors of pemphigus antibody binding to DSG3, primary screen, biochemical, bead-based, flow cytometry, scFv-GFP; 310,000 tested, 0.48% active; binding (percent of control), % at 10 µM; DSG3-coupled beads, scFv-anti-DSG3-GFP binding; active compounds read low; Desmoglein-3 (Homo sapiens), P32926;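 active means binding more than 3 SD below its plate's average and above zero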;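 further: hits lower antibody fragment binding to DSG3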
STK33 inh = inhibitors of purified STK33 kinase, primary screen, biochemical, ADP-Glo luminescence, homogeneous, cell-free | Serine/threonine-protein kinase 33 (Homo sapiens), Q9BYT3 | MBP phosphorylation | inhibition, % at 10 µM | 320,000 tested, 0.073% active | AID 2661, 2010;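 active means inhibition at or above 25%, using the most active replicate where run in duplicate; inactive means inhibition below 25%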
MT1-MMP act inh = blockers of MT1-MMP proenzyme processing, primary screen, HT1080 RFP-PRO-GFP cells, GFP/RFP fluorescence; Matrix metalloproteinase-14 (Homo sapiens), P50281; GFP/RFP ratio fluorescence, overnight; percent of plate control window, DMSO zero; GFP/RFP ratio change, % at 20 µM; 360,000 tested, 0.061% active;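 active means GFP/RFP ratio change of at least 30% with cell ATP level not reduced by more than half and red fluorescence within 50% of control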
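system = RFP-PRO-GFP reporter HT1080 cells | dosing = 20 µM single dose, 1% DMSO | timing = overnight cell settling, then overnight compound exposure, 37 °C, 5% CO2 | read-out basis = GFP/RFP fluorescence ratio | controls = DMSO and RFP-L50D-GFP cell wells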
The depositor's hits bear a star; · = no result given. Shown are actives, neighbours in structure and some others; about 0.63% of the full set was active somewhere.

SMILES | GSK3A inh | GSK3B inh | DSG3 Ab inh | STK33 inh | MT1-MMP act inh
COCCNC(=O)C1(C)CCN(C(=O)c2ccc(SC(F)(F)F)cc2)C1 (stereo unspecified) | · | · | · | · | 6.7
O=C1c2ccccc2C(=O)N1Cc1nn2c(-c3ccc(Cl)cc3)nnc2s1 | 0.1 | 2.1 | 58.7* | -0.5 | ·
Nc1nc(-c2cc(O)ccc2[N+](=O)[O-])cc(-c2ccccc2)c1[N+](=O)[O-] | 1.6 | -2.3 | 115.0 | 28.1* | -11.6
O=C(N/N=C/c1cc2c(cc1[N+](=O)[O-])OCO2)c1ccccn1 | -3.2 | 0.5 | 73.6 | -1.6 | 4.4
COc1ccc(-c2onc3ccc(C(=O)/C=C/N(C)C)cc23)cc1 | -0.4 | -3.6 | 90.7 | 31.2* | -10.7
COC(=O)C[C@@H]1OC[C@H](Cc2ccccc2)N1S(=O)(=O)c1ccc(C)cc1 | · | · | · | · | -0.3
O=c1cc(-c2ccncc2)oc2c1ccc1ccccc12 | 53.8* | -1.5 | 113.6 | 1.0 | -15.3
COc1ccc(Oc2cc(Cl)nc(N)n2)cc1 | -2.0 | -1.9 | 104.9 | 0.3 | -2.7
Cc1cc2cc(CNC(=O)NC3CCCCC3)ccc2[nH]1 | -4.6 | 1.5 | 73.7* | -0.7 | 22.4
Cc1cccc(NC(=O)Cn2cc(C(=O)C3CC3)c3ccccc32)c1C | 6.0 | 0.7 | -14.4* | -0.4 | 5.9
COc1ccc2nc(NC(=O)CSc3nnnn3C)sc2c1 | 1.8 | 0.1 | -8.1* | 1.2 | 1.7
Cc1cccc(C)c1NC(=O)C(c1ccnc2ccccc12)N1CCN(CCN(C)C)CC1 (stereo unspecified) | · | · | · | · | 1.7
CCN(CC)Cc1cc2[nH]c3c4ccc(Cl)cc4ncc3c2cc1OC | · | -52.0* | 103.0 | · | -2.8
O=C(/C=C/[C@H]1O[C@@H](n2ccc(=O)[nH]c2=O)[C@H](O)[C@@H]1O)NCCN1CCOCC1 | · | · | · | · | 4.2
CC1=NN(c2ccccc2)C(=O)C1N=Nc1ccccc1 (stereo unspecified) | · | 6.9 | 98.1 | 2.7 | 0.1
CN(C)c1ccc(N=Cc2nc(-c3ccccc3)oc2O)cc1 | -0.5 | 0.8 | 122.0 | -0.5 | -83.9
NC(c1csc(Nc2ccc(C(F)(F)F)cn2)n1)C1CCCCC1 (stereo unspecified) | · | · | · | · | -1.9
Cc1ccc(S(=O)(=O)N2CC3(O)CN(C(=O)OC(C)C)N(C(=O)OC(C)C)CC3(OC(=O)NC3CCCC3)C2)cc1 (stereo unspecified) | · | · | 104.1 | · | -2.1
CC(C)Sc1nc(-c2ccccc2)cc(=O)[nH]1 | · | 5.4 | 108.3 | 0.6 | 10.5
COc1ccc2nc(NC(=O)CSc3n[nH]c(N)n3)sc2c1 | 57.8* | -38.4 | 96.9 | 15.0 | 0.0
CCCCC(=O)N(C)c1c(CC)nc2c(OCC(=O)N(C)C)cccn12 | · | · | · | · | -3.3
O=C(CSc1nc(-c2ccccc2Cl)ns1)NCc1ccc2c(c1)OCO2 | -0.4 | 3.9 | 74.7* | -3.0 | 4.1
O=c1cc(-c2ccc(O)cc2)oc2c1ccc1ccccc12 | -3.4 | · | 91.3 | -1.6 | -5.4
Cc1cccc(N2C(=O)/C(=C/c3cccnc3)SC2=S)c1 | -2.1 | -0.4 | 103.8 | -0.3 | 3.7
COc1ccccc1CCC(=O)NC1CCCN(c2ccc(C(F)(F)F)cn2)C1 (stereo unspecified) | -0.2 | 2.7 | 98.4 | 0.0 | -0.5
C/C(=N\NC(=O)c1nnn(-c2nonc2N)c1-c1cccs1)c1cccc(O)c1 | 65.5* | -0.1 | 95.9 | -0.2 | -3.8
COc1ccc(-c2nn(-c3ccccc3)cc2/C=N/O)cc1 | 46.2 | -54.5* | 92.5 | -0.1 | -3.5
O=C(O)COc1ccc(/C=N/NC(=O)c2ccc(-c3csc(Nc4ccc(Cl)cc4)n3)cc2)cc1 | · | -2.0 | 30.6* | · | 3.7
